# Measured values from ChEMBL document CHEMBL2163281, “p-(4-Azipentyl)propofol: a potent photoreactive general anesthetic derivative of propofol” (J Med Chem, 2011).
# Activity calls are given as the source filed them. The calls are words filed in the database; no cut-off is given here.
# What was measured:
# [1] = Antagonist activity at Torpedo californica nACh receptor expressed in Xenopus oocytes assessed as inhibition of acetylcholine-induced current response; type: functional, cell-based; settings: Tetronarce californica, Oocyte
# In short: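 Torpedo nACh receptor cRNA (2α:1β:1γ:1δ, ~25 ng) injected into Xenopus oocytes. Two-electrode clamp at −50 mV in ND96. Currents were evoked by 10 μM ACh (~EC20), then by ACh plus 1–100 μM drug for 15–20 s with ~3 min washes. Currents were normalized to the ACh response and fit to a logistic inhibition equation; 3 oocytes.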
# [2] = target: T1, GABA-A receptor; alpha-1/beta-3/gamma-2 (Homo sapiens) (UniProt P14867+P18507+P28472); test: Increase of [3H]-flunitrazepam binding to alpha1beta3gamma2 GABAA receptor expressed in HEK293S-TetR cells at >30 uM after 1 hr by liquid scintillation counting; type: cell-based
# In short: (§1)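 Membranes from HEK293S-TetR cells expressing α1β3γ2 GABAA receptors (200 μg protein) in 10 mM phosphate pH 7.4, 200 mM KCl, 1 mM EDTA. Incubated with 3 nM [3H]muscimol or 1.5 nM [3H]flunitrazepam plus drug for 1 h at 4°C. Nonspecific binding was set with 1 mM GABA or 1 mM flurazepam. Filtered onto PEI-treated filters, then scintillation-counted; triplicates.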
# [3] = target: T1, GABA-A receptor; alpha-1/beta-3/gamma-2 (Homo sapiens); test: Increase of [3H]-flunitrazepam binding to alpha1beta3gamma2 GABAA receptor expressed in HEK293S-TetR cells up to 400 uM after 1 hr by liquid scintillation counting; type: cell-based; in short: as §1
# [4] = target: T1, GABA-A receptor; alpha-1/beta-3/gamma-2 (Homo sapiens); test: Increase of [3H]-flunitrazepam binding to alpha1beta3gamma2 GABAA receptor expressed in HEK293S-TetR cells at 0.1 to 40 uM after 1 hr by liquid scintillation counting relative to control; type: cell-based; in short: as §1
# [5] = target: T1, GABA-A receptor; alpha-1/beta-3/gamma-2 (Homo sapiens); test: Increase of [3H]muscimol binding to alpha1beta3gamma2 GABAA receptor expressed in HEK293S-TetR cells after 1 hr by liquid scintillation counting relative to control; type: cell-based; in short: as §1
# [6] = target: T2, GABA-A receptor; agonist GABA site (Homo sapiens) (UniProt P14867+P47870+P28472+P48169+P34903+P18505+P47869+P31644+Q16445); test: Agonist activity at human alpha1beta2gamma2L GABAA receptor expressed in Xenopus oocytes assessed as potentiation of channel current response by two-electrode voltage clamp electrophysiology assay relative to control; type: functional, cell-based; settings: Oocyte
# [7] = target: GABA-A receptor; agonist GABA site; test: Agonist activity at human alpha1beta2gamma2L GABAA receptor expressed in Xenopus oocytes assessed as potentiation of channel current response by two-electrode voltage clamp electrophysiology assay; type: functional, cell-based; settings: oocyte
# [8] = target: GABA-A receptor; agonist GABA site; test: Agonist activity at human alpha1beta2gamma2L GABAA receptor expressed in Xenopus oocytes assessed as potentiation of GABA-induced current response by two-electrode voltage clamp electrophysiology assay; type: functional, cell-based; settings: oocyte
# [9] = test system: Xenopus laevis; test: Anesthetic activity in Xenopus laevis tadpoles assessed as loss of righting reflexes; type: functional, organism-based; settings: Tadpole
# In short: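 Xenopus tadpoles in groups of 5 were held in 2.5 mM Tris HCl pH 7.4 under low light at seven concentrations from 1.0 to 20 μM, with ethanol ≤5 mM. Each animal was flipped every 10 min until a stable response, usually at 40 min. LoRR meant failure to right within 5 s. Only animals that recovered overnight were analysed. Quantal scores were fit to a logistic equation.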
# [10] = Aqueous solubility of the compound in water
# [11] = test system: Tetronarce californica; test: Binding affinity to Torpedo californica nACh-delta receptor assessed as photoincorporation at 1.7 uM by SDS-PAGE followed by fluorography analysis in presence of carbamylcholine; settings: tested as the 3H-labelled form
# In short: (§2)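 Torpedo californica electric-organ nACh receptor-rich membranes at 2 mg/mL in Torpedo saline pH 7.0 with 1 mM oxidized glutathione. Membranes were equilibrated 30 min with 1.7 μM [3H]ligand alone or with 100 μM tetracaine, 100 μM phencyclidine, 300 μM propofol and/or 1 mM carbamylcholine. Samples were UV-irradiated at 365 nm on ice for 30 min. Read-out: 8% SDS-PAGE, fluorography (2 weeks) and scintillation counting of gel bands.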
# [12] = test system: Tetronarce californica; test: Binding affinity to Torpedo californica nACh-gamma receptor assessed as photoincorporation at 1.7 uM by SDS-PAGE followed by fluorography analysis in presence of carbamylcholine; settings: tested as the 3H-labelled form; in short: as §2
# [13] = test system: Tetronarce californica; test: Binding affinity to Torpedo californica nACh-beta receptor assessed as photoincorporation at 1.7 uM by SDS-PAGE followed by fluorography analysis in presence of carbamylcholine; settings: tested as the 3H-labelled form; in short: as §2
# [14] = test system: Tetronarce californica; test: Binding affinity to Torpedo californica nACh-delta receptor assessed as photoincorporation at 1.7 uM by SDS-PAGE followed by fluorography analysis in presence of propofol; settings: tested as the 3H-labelled form; in short: as §2
# [15] = test system: Tetronarce californica; test: Binding affinity to Torpedo californica nACh-gamma receptor assessed as photoincorporation at 1.7 uM by SDS-PAGE followed by fluorography analysis in presence of propofol; settings: tested as the 3H-labelled form; in short: as §2
# [16] = test system: Tetronarce californica; test: Binding affinity to Torpedo californica nACh-beta receptor assessed as photoincorporation at 1.7 uM by SDS-PAGE followed by fluorography analysis in presence of propofol; settings: tested as the 3H-labelled form; in short: as §2
# [17] = test system: Tetronarce californica; test: Binding affinity to Torpedo californica nACh-delta receptor assessed as photoincorporation at 1.7 uM by SDS-PAGE followed by fluorography analysis in presence of phencyclidine; settings: tested as the 3H-labelled form; in short: as §2
# [18] = test system: Tetronarce californica; test: Binding affinity to Torpedo californica nACh-delta receptor assessed as photoincorporation at 1.7 uM by SDS-PAGE followed by fluorography analysis in presence of tetracaine; settings: tested as the 3H-labelled form; in short: as §2
# [19] = test system: Tetronarce californica; test: Binding affinity to Torpedo californica nACh-beta receptor assessed as photoincorporation at 1.7 uM by SDS-PAGE followed by fluorography analysis in presence of tetracaine; settings: tested as the 3H-labelled form; in short: as §2
# [20] = test system: Tetronarce californica; test: Binding affinity to Torpedo californica nACh-alpha receptor assessed as increase photoincorporation at 1.7 uM by SDS-PAGE followed by fluorography analysis in presence of carbamylcholine and propofol; settings: tested as the 3H-labelled form; in short: as §2
# [21] = test system: Tetronarce californica; test: Binding affinity to Torpedo californica nACh-alpha receptor assessed as decrease photoincorporation at 1.7 uM by SDS-PAGE followed by fluorography analysis in presence of carbamylcholine and phencyclidine; design: scale not given: the % may be the effect or the level left; settings: tested as the 3H-labelled form; in short: as §2
# [22] = test system: Tetronarce californica; test: Binding affinity to Torpedo californica nACh-alpha receptor assessed as photoincorporation at 1.7 uM by SDS-PAGE followed by fluorography analysis in presence of carbamylcholine; settings: tested as the 3H-labelled form; in short: as §2
# [23] = test system: Tetronarce californica; test: Binding affinity to Torpedo californica nACh-gamma receptor assessed as photoincorporation at 1.7 uM by SDS-PAGE followed by fluorography analysis in presence of tetracaine; settings: tested as the 3H-labelled form; in short: as §2
# [24] = Binding affinity to VDAC assessed as photoincorporation at 1.7 uM by SDS-PAGE followed by fluorography analysis; settings: tested as the 3H-labelled form; in short: as §2
# [25] = Binding affinity to Na+/K+ ATPase alpha assessed as photoincorporation at 1.7 uM by SDS-PAGE followed by fluorography analysis; settings: tested as the 3H-labelled form; in short: as §2
# [26] = target: T3, 43 kDa receptor-associated protein of the synapse (Homo sapiens) (UniProt Q13702); test: Binding affinity to RAPsyn assessed as photoincorporation at 1.7 uM by SDS-PAGE followed by fluorography analysis; settings: tested as the 3H-labelled form; in short: as §2
# T3 sequence (whole entry): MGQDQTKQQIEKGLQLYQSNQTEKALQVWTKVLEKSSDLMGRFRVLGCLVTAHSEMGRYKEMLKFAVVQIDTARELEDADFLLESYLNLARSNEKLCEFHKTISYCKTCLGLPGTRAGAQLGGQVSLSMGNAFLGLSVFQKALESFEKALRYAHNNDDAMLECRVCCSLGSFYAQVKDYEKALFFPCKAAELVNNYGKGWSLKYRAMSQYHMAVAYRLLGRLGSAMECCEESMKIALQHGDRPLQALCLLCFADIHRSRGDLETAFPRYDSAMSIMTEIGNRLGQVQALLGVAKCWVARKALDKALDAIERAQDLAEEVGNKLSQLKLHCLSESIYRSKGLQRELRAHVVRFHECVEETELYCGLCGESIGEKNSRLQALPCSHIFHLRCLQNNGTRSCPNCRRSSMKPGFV
# [27] = test system: Tetronarce californica; test: Binding affinity to Torpedo californica nACh-delta receptor assessed as photoincorporation at 1.7 uM by SDS-PAGE followed by fluorography analysis; settings: tested as the 3H-labelled form; in short: as §2
# [28] = test system: Tetronarce californica; test: Binding affinity to Torpedo californica nACh-gamma receptor assessed as photoincorporation at 1.7 uM by SDS-PAGE followed by fluorography analysis; settings: tested as the 3H-labelled form; in short: as §2
# [29] = test system: Tetronarce californica; test: Binding affinity to Torpedo californica nACh-beta receptor assessed as photoincorporation at 1.7 uM by SDS-PAGE followed by fluorography analysis; settings: tested as the 3H-labelled form; in short: as §2
# [30] = target: T2, GABA-A receptor; agonist GABA site (Homo sapiens); test: Agonist activity at human alpha1beta2gamma2L GABAA receptor expressed in Xenopus oocytes assessed as potentiation of GABA-induced current response at 6 uM by two-electrode voltage clamp electrophysiology assay relative to control; type: functional, cell-based; settings: Oocyte
# [31] = target: T2, GABA-A receptor; agonist GABA site (Homo sapiens); test: Agonist activity at human alpha1beta2gamma2L GABAA receptor expressed in Xenopus oocytes assessed as potentiation of GABA-induced current response at 100 uM by two-electrode voltage clamp electrophysiology assay relative to control; type: functional, cell-based; settings: Oocyte
# [32] = Chemical stability of the compound in 0.01 M Tris-HCl buffer at pH 7.4 at 4 degC after 2.5 days; type: physicochemical; settings: pH 7.4, 60 h
# In short: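 Held near saturation in buffer at 4°C for at least 2.5 days, then analysed by reverse-phase HPLC.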
# [33] = Aqueous solubility of the compound in 0.01 M Tris-HCl buffer at pH 7.4; type: physicochemical
# [34] = test system: Tetronarce californica; test: Binding affinity to Torpedo californica nACh-beta receptor assessed as photoincorporation at 1.7 uM by SDS-PAGE followed by fluorography analysis in presence of phencyclidine; settings: tested as the 3H-labelled form; in short: as §2
# [35] = test system: Tetronarce californica; test: Binding affinity to Torpedo californica nACh-gamma receptor assessed as photoincorporation at 1.7 uM by SDS-PAGE followed by fluorography analysis in presence of phencyclidine; settings: tested as the 3H-labelled form; in short: as §2
smiles,measurement,setting,value
CC(C)c1cccc(C(C)C)c1O [PROPOFOL],IC50,[1],7.3 µM
same,Activity,[2],inactive
same,Activity,[3],inactive
same,fold change (FC),[4],2
same,fold change (FC),[5],2.4
same,Activity,[6],45%
same,EC50,[7],50 µM
same,EC50,[8],5.2 µM
same,EC50,[9],2.2 µM
same,solubility,[10],1000 µM
CC(C)c1cc(CCCC2(C)N=N2)cc(C(C)C)c1O,Activity,[11],< 20%
same,Activity,[12],< 20%
same,Activity,[13],< 20%
same,Activity,[14],< 20%
same,Activity,[15],< 20%
same,Activity,[16],< 20%
same,Activity,[17],< 20%
same,Activity,[18],< 20%
same,Activity,[19],< 20%
same,Activity,[20],20%
same,Activity,[21],20%
same,Activity,[22],100%
same,Activity,[23],< 20%
same,Activity,[24],Active
same,Activity,[25],Active
same,Activity,[26],Active
same,Activity,[27],Active
same,Activity,[28],Active
same,Activity,[29],Active
same,IC50,[1],4 µM
same,Activity,[2],Active
same,Activity,[3],inactive
same,fold change (FC),[4],1.6
same,fold change (FC),[5],1.6
same,Activity,[6],10%
same,fold change (FC),[30],9
same,EC50,[7],15 µM
same,fold change (FC),[31],20
same,EC50,[8],4.5 µM
same,EC50,[9],3.2 µM
same,Stability,[32],Stable
same,solubility,[33],73 µM
same,Activity,[34],< 20%
same,Activity,[35],< 20%
